Results on 28 molecules are retold here after ChEMBL document CHEMBL2331313, “Synthesis and SAR study of modulators inhibiting tRXRα-dependent AKT activation” (Eur J Med Chem, 2013).

For test [1], the target named is T1, Retinoic acid receptor RXR-alpha (Homo sapiens, UniProt P19793).
T1 sequence (P19793 whole entry): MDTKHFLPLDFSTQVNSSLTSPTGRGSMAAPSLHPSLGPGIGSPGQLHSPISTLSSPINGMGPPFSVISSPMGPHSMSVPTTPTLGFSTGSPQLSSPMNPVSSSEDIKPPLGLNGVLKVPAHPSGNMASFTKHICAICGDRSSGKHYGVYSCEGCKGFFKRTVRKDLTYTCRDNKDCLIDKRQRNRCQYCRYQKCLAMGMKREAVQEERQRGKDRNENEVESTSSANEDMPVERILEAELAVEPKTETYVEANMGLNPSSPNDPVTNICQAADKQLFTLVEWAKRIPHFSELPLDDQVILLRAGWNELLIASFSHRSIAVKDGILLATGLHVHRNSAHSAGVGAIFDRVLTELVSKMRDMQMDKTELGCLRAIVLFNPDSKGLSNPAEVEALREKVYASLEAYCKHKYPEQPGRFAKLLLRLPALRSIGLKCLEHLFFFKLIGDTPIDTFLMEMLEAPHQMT
Kind of test: Displacement of [3H]-9-cis-RA from human GST-tagged N-terminal truncated RXRalpha after 1 hr by liquid scintillation counting. In short, it runs like this:
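GST-tagged human RXRα-LBD (223–462) preincubated with unlabeled 9-cis-RA or test compound at varied concentrations in binding buffer (0.15 M KCl, 10 mM Tris·HCl pH 7.4, 8% glycerol, 0.5% CHAPS), 4°C, 1 h; [3H]-9-cis-RA then added to 7.5 nM final, overnight at 4°C. Receptor captured on glutathione sepharose beads; bound radioligand counted by liquid scintillation.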

The test system of test [2] is ZR-75-1. Kind of test: Induction of apoptosis in human ZR75-1 cells assessed as PARP cleavage at 30 uM after 6 hrs by Western blot analysis. The class given is functional, cell-based. In short, it runs like this: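 ZR-75-1 cells (RPMI1640, 10% FBS) treated with vehicle or 30 μM compound for 6 hr. Lysates run on 10% SDS-PAGE, blotted to PVDF and probed with anti-PARP (1:3000) for cleavage, ECL detection.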
In general terms: In western blotting, separated proteins are transferred to a membrane and probed.

Another test has as its system PC-3. Kind of test: Cytotoxicity against human PC3 cells after 24 hrs by MTT assay. In kind it is functional, cell-based. The essentials:
(§1)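 Cells in RPMI1640 with 10% FBS (37°C, 5% CO2) treated with various concentrations for 24 hr in 96-well format. MTT at 2 mg/mL added for 4 hr at 37°C, formazan dissolved in DMSO, absorbance read at 570 nm for viability.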
In general terms: Tetrazolium dyes change colour on reduction, which living cells bring about.

Test [3] relates to ZR-75-1. Kind of test: Cytotoxicity against human ZR75-1 cells after 24 hrs by MTT assay. The class given is functional, cell-based. In short, it runs like this: as §1
The next test concerns HCT-116. Kind of test: Induction of apoptosis in human HCT116 cells assessed as increase in TNFalpha-induced PARP cleavage at 40 uM after 4 hrs by Western blot analysis. The class given is functional, cell-based.
The next test relates to HeLa. Kind of test: Decrease in TNFalpha-induced Akt phosphorylation in RXRalpha-knockdown human HeLa cells at 20 uM incubated for 1 hr prior to TNFalpha-induction measured after 30 mins by Western blot analysis. In kind it is functional, cell-based.
Test [4] has as its target T1, Retinoic acid receptor RXR-alpha. Kind of test: Displacement of [3H]-9-cis-RA from RXRalpha (unknown origin) by liquid scintillation counting. (In general: Displacement assays read how much labelled ligand stays bound in the presence of the test substance.)
Test [5] deals with T2, Retinoic acid receptor RXR-alpha (Homo sapiens) (UniProt P19793).
T2 sequence (whole entry): T1 sequence (P19793 whole entry)
Kind of test: Inhibition of RXRalpha in human HCT116 cells assessed as inhibition of TNFalpha-induced Akt phosphorylation. In kind it is cell-based. The note with it: HCT-116.

In test [6] the target is T2, Retinoic acid receptor RXR-alpha (Homo sapiens). Kind of test: Inhibition of RXRalpha in human A549 cells assessed as inhibition of TNFalpha-induced Akt phosphorylation at 30 uM incubated for 1 hr prior to TNFalpha-induction measured after 30 mins by Western blot analysis. The class given is cell-based. In short, it runs like this: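 A549 cells (DMEM, 10% FBS) pretreated 1 hr with 30 μM compound, then TNFα (10 ng/mL) for 30 min. Phospho-AKT (1:1000) and total AKT (1:1000) immunoblotted after 10% SDS-PAGE, with ECL detection.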

For test [7] the target is unchanged. Kind of test: Inhibition of RXRalpha in human HepG2 cells assessed as inhibition of TNFalpha-induced Akt phosphorylation. In kind it is cell-based.
For test [8] the target is unchanged. Kind of test: Antagonist activity at RXRalpha (unknown origin) expressed in HCT116 cells assessed as inhibition of 9-cis-RA-induced galactosidase activity after 12 hrs by gal4 reporter gene assay. The settings on record: HCT-116, in the assay text read “luciferase activity” for “galactosidase activity”. The class given is cell-based. In short, it runs like this:
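GAL4-RXRα-LBD transactivation in HCT-116 cells: cells transfected for 24 hr with pG5 luciferase reporter (50 ng/well) plus pGAL4-RXRα-LBD vector (50 ng/well), then exposed to 9-cis-RA (10^-7 M) together with varied compound concentrations for 12 hr. Luciferase read by dual-luciferase assay. Cells grown in DMEM with 10% FBS, 37°C, 5% CO2.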

Activity calls are given as the source filed them. The rule behind the calls is not given here.

Regarding `CC1=C(CC(=O)O)c2cc(F)ccc2/C1=C\c1ccc(-c2ccccn2)cc1`, in test [1], the IC50 is at least 100 µM.
On the same count and under the same terms, the result for `CC1=C(CC(=O)O)c2cc(F)ccc2/C1=C\c1ccc(C#N)cc1` reads at least 100 µM.
`CC(C)c1ccc(/C=C2\C=C(CC(=O)O)c3cc(F)ccc32)cc1`: the result in the test with ZR-75-1 [2] and in the test with HCT-116 was Active. Besides, the Activity entry in the test on PC-3 and in the test on ZR-75-1 [3] was “Dose-dependent effect” each time. Also, the outcome in the test with HeLa was inactive. For the same molecule, in test [1], the IC50 came to 1.6 µM.
`CC1=C(CC(=O)O)c2cc(F)ccc2/C1=C\c1cccc(C#N)c1` returned an IC50 in [1] of at least 100 µM.
In the case of `CC1=C(CC(=O)O)c2cc(F)ccc2/C1=C\c1ccc(C(C)(C)C)cc1`, in [1], the IC50 was at least 100 µM.
`CC1=C(CC(=O)O)c2ccccc2/C1=C\c1ccc(C(C)C)cc1` registered an IC50 in test [1] of at least 100 µM.
On the same count and under the same terms, the result for `CC1=C(CC(N)=O)c2cc(F)ccc2/C1=C/c1ccc(C(C)C)cc1` reads at least 100 µM; that for `CC1=C(CC(N)=O)c2cc(F)ccc2/C1=C\c1ccc(C(C)C)cc1`, at least 100 µM; that for `CC1=C(CC(=O)O)c2cc(Cl)ccc2/C1=C\c1ccc(C(C)C)cc1`, at least 100 µM.
In [1], `CCOc1ccc2c(c1)C(CC(=O)O)=C(C)/C2=C/c1ccc(C(C)C)cc1` yielded a concentration for half-maximal inhibition (IC50) of 3.08 µM.
Consider `CC1=C(CC(=O)O)c2cc(F)ccc2/C1=C\c1ccc([S+](C)[O-])cc1` (stereo unspecified), for which the result in the test with ZR-75-1 [2] and in the test on HCT-116 was Active. Moreover, the IC50 in [4] was 82.9 µM.
For the molecule `CCc1ccc2c(c1)C(CC(=O)O)=C(C)/C2=C/c1ccc(C(C)C)cc1`, the half-maximal inhibitory concentration (IC50) in test [1] is at least 100 µM.
On the same count and under the same terms, the result for `CC1=C(CC(=O)O)c2cc(F)ccc2/C1=C\c1ccc(C(F)(F)F)cc1` reads 4.73 µM; that for `COc1cccc(/C=C2/C(C)=C(CC(=O)O)c3cc(F)ccc32)c1`, at least 100 µM; that for `CC1=C(CCC(=O)O)c2cc(F)ccc2/C1=C\c1ccc(C(C)C)cc1`, 5.71 µM.
`CC1=C(CC(=O)O)c2cc(C(C)C)ccc2/C1=C\c1ccc(C(C)C)cc1` had an IC50 in test [1] of at least 100 µM.
Consider `CC1=C(CC(=O)O)c2cc(F)ccc2/C1=C\c1ccc(C(C)C)cc1`, for which the outcome with ZR-75-1 [2] and with HCT-116 was Active. Moreover, the inhibition result in [5], in test [6] and in [7] was “Active” each time. Besides, the concentration for half-maximal inhibition (IC50) in test [4] amounted to 2.4 µM. Moreover, the inhibition result in [8] is “Dose-dependent effect”.
With `CC(C)CC1=C(CC(=O)O)c2cc(F)ccc2/C1=C\c1ccc(C(C)C)cc1`, the half-maximal inhibitory concentration (IC50) in test [1] worked out at 3.15 µM.
The same measure, in the same setting: the result for `CC1=C(CC(=O)O)c2cc(F)ccc2/C1=C\c1cccc(C(F)(F)F)c1` reads 8.27 µM; that for `COc1ccc2c(c1)C(CC(=O)O)=C(C)/C2=C/c1ccc(C(C)C)cc1`, at least 100 µM; that for `CC1=C(CC(=O)O)c2cc(F)ccc2/C1=C\c1ccccc1`, 10.7 µM.
For the molecule `CC1=C(CCC#N)c2cc(F)ccc2/C1=C\c1ccc(C(C)C)cc1`, the IC50 in test [1] is at least 100 µM.
In [1], `COc1ccc(/C=C2/C(C)=C(CC(=O)O)c3cc(F)ccc32)cc1` showed an IC50 of at least 100 µM.
`CCOc1ccc(/C=C2/C(C)=C(CC(=O)O)c3cc(F)ccc32)cc1`: the IC50 in [1] is at least 100 µM.
On the same count and under the same terms, the result for `CCC1=C(CC(=O)O)c2cc(F)ccc2/C1=C\c1ccc(C(C)C)cc1` reads 6.29 µM; that for `CC1=C(CC(=O)O)c2cc(C)ccc2/C1=C\c1ccc(C(C)C)cc1`, at least 100 µM; that for `CC(=O)Nc1ccc(/C=C2/C(C)=C(CC(=O)O)c3cc(F)ccc32)cc1`, at least 100 µM.
On the same count and under the same terms, the result for `CC1=C(CC(=O)O)c2cc(F)ccc2/C1=C\c1ccc(N(C)C)cc1` reads at least 100 µM.

A word on the IC50: it is the point on the concentration scale where inhibition reaches its midpoint.
